Measurements published in ChEMBL document CHEMBL2086276, “Synthesis and evaluation of mutual prodrugs of ibuprofen with menthol, thymol and eugenol” (Eur J Med Chem, 2012).

Legend:
[1] = test system: Rattus norvegicus; assay: Antiinflammatory activity in po dosed Wistar rat assessed as inhibition of carrageenan-induced paw edema at dose molecularly equivalent to ibuprofen administered 30 mins prior to carrageenan challenge measured after 4 hrs; assay type: functional
[2] = test system: Rattus norvegicus; assay: Antiinflammatory activity in po dosed Wistar rat assessed as inhibition of carrageenan-induced paw edema at dose molecularly equivalent to ibuprofen administered 30 mins prior to carrageenan challenge measured after 1 hr; assay type: functional
[3] = Half life of the compound in NaOH buffer at pH 10 by HPLC analysis; assay type: physicochemical
How it was run: (§1)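 Hydrolysis at 37 °C in sealed screw-cap vials in a water bath; pH 1.2 HCl, pH 7.4 phosphate or pH 10.0 NaOH buffer, 20 mM total buffer, ionic strength held at 0.5 M with KCl. Sampled at 15, 30, 60, 120, 240 min; ester and ibuprofen quantified by HPLC. Pseudo-first-order Kobs = 2.303/t·log(a/(a−x)); t1/2 = 0.693/Kobs.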

[4] = Half life of the compound in phosphate buffer at pH 7.4; assay type: physicochemical; how it was run: as §1
[5] = test system: Rattus norvegicus; assay: Antiinflammatory activity in po dosed Wistar rat assessed as inhibition of carrageenan-induced paw edema at dose molecularly equivalent to ibuprofen administered 30 mins prior to carrageenan challenge measured after 5 hrs; assay type: functional
[6] = test system: Rattus norvegicus; assay: Antiinflammatory activity in po dosed Wistar rat assessed as inhibition of carrageenan-induced paw edema at dose molecularly equivalent to ibuprofen administered 30 mins prior to carrageenan challenge measured after 6 hrs; assay type: functional
[7] = Chemical stability of the compound assessed as hydrolysis in HCl buffer at pH 1.2 by HPLC analysis; assay type: physicochemical; how it was run: as §1
[8] = test system: Rattus norvegicus; assay: Antiinflammatory activity in po dosed Wistar rat assessed as inhibition of carrageenan-induced paw edema at dose molecularly equivalent to ibuprofen administered 30 mins prior to carrageenan challenge measured after 2 hrs; assay type: functional
[9] = test system: Rattus norvegicus; assay: Antiinflammatory activity in po dosed Wistar rat assessed as inhibition of carrageenan-induced paw edema at dose molecularly equivalent to ibuprofen administered 30 mins prior to carrageenan challenge measured after 3 hrs; assay type: functional
[10] = Octanol-buffer partition coefficient, log P of the compound by HPLC analysis; assay type: physicochemical
How it was run: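 100 mg compound in 10 mL aqueous phase plus 10 mL octanol, shaken 1 h, left 2 h at 25 °C. Each phase quantified by HPLC: C18 column, […], 1.0 mL/min, UV 254 nm. Partition coefficient = organic-phase over aqueous-phase concentration; also computed in silico.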

[11] = test system: Rattus norvegicus; assay: Gastrotoxicity in 24 hrs fasted po dosed Wistar rat assessed as ulcer index at dose molecularly equivalent to ibuprofen after 6 hrs; assay type: toxicity, organism-based; details: in vivo
How it was run: (§2)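 Rats fasted 24 h, then dosed orally as suspension in 0.5% acacia, 150 mg/kg ibuprofen or molar equivalent of prodrug; n = 6 per group. Killed 6 h after dosing, food and water then ad libitum. Stomach opened, rinsed with 5 mL saline, inspected under magnifier, ulcers scored by severity; ulcer index is the group mean, ± SEM.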

[12] = test system: Rattus norvegicus; assay: Gastrotoxicity in 24 hrs fasted Wistar rat assessed as ulcer index at 150 mg/kg, po after 6 hrs; assay type: toxicity, organism-based; parameters: dose 150 mg/kg, route oral; details: in vivo; how it was run: as §2
[13] = test system: Rattus norvegicus; assay: Antiinflammatory activity in Wistar rat model assessed as inhibition of carrageenan-induced paw edema at 20 mg/kg, po administered 30 mins prior to carrageenan challenge measured after 1 hr; assay type: functional
[14] = test system: Rattus norvegicus; assay: Antiinflammatory activity in Wistar rat model assessed as inhibition of carrageenan-induced paw edema at 20 mg/kg, po administered 30 mins prior to carrageenan challenge measured after 2 hrs; assay type: functional
[15] = test system: Rattus norvegicus; assay: Antiinflammatory activity in Wistar rat model assessed as inhibition of carrageenan-induced paw edema at 20 mg/kg, po administered 30 mins prior to carrageenan challenge measured after 5 hrs; assay type: functional
[16] = test system: Rattus norvegicus; assay: Antiinflammatory activity in Wistar rat model assessed as inhibition of carrageenan-induced paw edema at 20 mg/kg, po administered 30 mins prior to carrageenan challenge measured after 6 hrs; assay type: functional
[17] = test system: Rattus norvegicus; assay: Antiinflammatory activity in Wistar rat model assessed as inhibition of carrageenan-induced paw edema at 20 mg/kg, po administered 30 mins prior to carrageenan challenge measured after 3 hrs; assay type: functional
[18] = test system: Rattus norvegicus; assay: Antiinflammatory activity in Wistar rat model assessed as inhibition of carrageenan-induced paw edema at 20 mg/kg, po administered 30 mins prior to carrageenan challenge measured after 4 hrs; assay type: functional

Structure (SMILES)	inhibition (INH) [1]	inhibition (INH) [2]	half-life [3]	half-life [4]	inhibition (INH) [5]	inhibition (INH) [6]	Stability [7]	inhibition (INH) [8]	inhibition (INH) [9]	logP [10]	UI [11]	UI [12]	inhibition in vivo at 20 mg/kg [13]	inhibition in vivo at 20 mg/kg [14]	inhibition in vivo at 20 mg/kg [15]	inhibition in vivo at 20 mg/kg [16]	inhibition in vivo at 20 mg/kg [17]	inhibition in vivo at 20 mg/kg [18]
CC(C)Cc1ccc(C(C)C(=O)OC2CC(C)CCC2C(C)C)cc1 (stereo unspecified)	55%	31.58%	2.72 h	6.01 h	64.01%	66.84%	Stable	34.08%	48.49%	6.69	0.91	–	–	–	–	–	–	–
Cc1ccc(C(C)C)c(OC(=O)C(C)c2ccc(CC(C)C)cc2)c1 (racemic)	55.17%	29.36%	2.42 h	5.19 h	61.5%	64.01%	Stable	32.52%	47.63%	6.27	0.83	–	–	–	–	–	–	–
C=CCc1ccc(OC(=O)C(C)c2ccc(CC(C)C)cc2)c(OC)c1 (racemic)	55.26%	27.93%	1.34 h	2.84 h	56.17%	60.33%	Stable	31.43%	48.06%	5.63	1.08	–	–	–	–	–	–	–
CC(C)Cc1ccc(C(C)C(=O)O)cc1 (racemic) [IBUPROFEN]	–	–	–	–	–	–	–	–	–	3.71	–	2.41	18.3%	22.1%	46.8%	47.6%	40.9%	44%
